In ChEMBL document CHEMBL2331385, “Evaluation of adamantane hydroxamates as botulinum neurotoxin inhibitors: synthesis, crystallography, modeling, kinetic and cellular based studies” (Bioorg Med Chem, 2013):
Calls of active or inactive are those of the source. The rule behind the calls is not given here.

What was measured:
[1] = molecular target: T1, Botulinum neurotoxin type A (Clostridium botulinum, UniProt P0DPI0); test: Inhibition of Clostridium botulinum BoNT/A Hall A hyper protease light chain (1-425aa) using SNAPtide as substrate by FRET assay
T1 sequence (P0DPI0 2-448 limits assumed): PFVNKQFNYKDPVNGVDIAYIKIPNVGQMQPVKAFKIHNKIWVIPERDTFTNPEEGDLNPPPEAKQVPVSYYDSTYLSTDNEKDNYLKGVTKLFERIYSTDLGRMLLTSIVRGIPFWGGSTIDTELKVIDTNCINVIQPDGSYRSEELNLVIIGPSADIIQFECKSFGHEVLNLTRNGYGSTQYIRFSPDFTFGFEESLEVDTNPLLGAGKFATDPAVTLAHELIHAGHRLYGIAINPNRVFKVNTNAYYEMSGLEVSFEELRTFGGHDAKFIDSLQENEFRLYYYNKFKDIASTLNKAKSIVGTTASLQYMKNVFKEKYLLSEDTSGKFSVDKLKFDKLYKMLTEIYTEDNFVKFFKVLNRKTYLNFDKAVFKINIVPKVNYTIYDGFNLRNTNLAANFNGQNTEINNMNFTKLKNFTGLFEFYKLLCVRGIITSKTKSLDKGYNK
Summary of the method: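 Recombinant BoNT/A light chain (residues 1-425) cleaving the FRET peptide SNAPtide at 5 μM, with 0.01 % Triton X-100. Inhibitor concentration varied; IC50 taken from fluorescence signal.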

[2] = molecular target: T1, Botulinum neurotoxin type A; test: Competitive inhibition of Clostridium botulinum BoNT/A Hall A hyper protease light chain (1-425aa) using SNAP-66mer (141-206aa) as substrate by FRET assay
[3] = Cytotoxicity against rat spinal cord cells at 20 uM after 22 hrs; format: cell-based
Summary of the method: (§1)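 Primary rat spinal cord cells or stem cell-derived neurons exposed to compound. Cytotoxicity judged from low overall protein signal on Western blot.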

[4] = molecular target: Botulinum neurotoxin type A (Clostridium botulinum) (UniProt P0DPI0); test: Inhibition of Clostridium botulinum BoNT/A protease light chain in stem cell-derived neurons (unknown origin) assessed as inhibition of SNAP-25 cleavage at 0.5 to 50 uM after 22 hrs by Western blot analysis
Botulinum neurotoxin type A (Clostridium botulinum), sequence (P0DPI0 2-448 limits assumed): as above

[5] = Cytotoxicity against rat spinal cord cells at 500 uM after 22 hrs; format: cell-based; summary of the method: as §1
[6] = Cytotoxicity against rat spinal cord cells at 50 uM after 22 hrs; format: cell-based; summary of the method: as §1
[7] = Cytotoxicity against stem cell-derived neurons (unknown origin) at 20 uM after 22 hrs; summary of the method: as §1
[8] = molecular target: Botulinum neurotoxin type A (Clostridium botulinum) (UniProt P0DPI0); test: Inhibition of Clostridium botulinum BoNT/A protease light chain in rat spinal cord cells assessed as inhibition of SNAP-25 cleavage at 0.5 to 50 uM after 22 hrs by Western blot analysis; format: cell-based
[9] = Cytotoxicity against stem cell-derived neurons (unknown origin) at 500 uM after 22 hrs; summary of the method: as §1

O=C(CC12CC3CC(C1)CC(c1ccc4ccccc4c1)(C3)C2)NO
IC50 [1]: 300 nM

O=C(CC12CC3CC(C1)CC(c1ccccc1)(C3)C2)NO
IC50 [1]: 500 nM | Ki [2]: 750 nM

O=C(CC12CC3CC(C1)CC(C(=O)O)(C3)C2)NO
IC50 [1]: > 500000 nM

O=C(CC12CC3CC(CC(Cl)(C3)C1)C2)NO
IC50 [1]: 1400 nM

O=C(CC12CC3CC(C1)CC(c1ccc(Br)cc1)(C3)C2)NO
Activity [3]: Toxic | Activity [4]: inactive | IC50 [1]: 40 nM | Activity [5]: Toxic | Activity [6]: Toxic | Activity [7]: Toxic | Ki [2]: 27 nM | Activity [8]: inactive | Activity [9]: Non-toxic

O=C(CC12CC3CC(C1)CC(c1ccc4c(c1)CCCC4)(C3)C2)NO
IC50 [1]: 1000 nM

COC12CC3CC(CC(CC(=O)NO)(C3)C1)C2
IC50 [1]: 5700 nM

O=C(CC12CC3CC(C1)CC(c1ccc([N+](=O)[O-])cc1)(C3)C2)NO
Activity [3]: Toxic | Activity [4]: inactive | IC50 [1]: 500 nM | Activity [5]: Toxic | Activity [7]: Toxic | Activity [8]: inactive | Activity [9]: Non-toxic

O=C(CC12CC3CC(C1)CC(c1ccc(-c4ccccc4)cc1)(C3)C2)NO
IC50 [1]: 200 nM

O=C(CC12CC3CC(CC(F)(C3)C1)C2)NO
IC50 [1]: 3100 nM

O=C(C[C@@H](CCO)c1ccc(Cl)cc1Cl)NO
Ki [2]: 160 nM

COc1ccc(C23CC4CC(CC(CC(=O)NO)(C4)C2)C3)cc1
Activity [3]: Toxic | Activity [4]: inactive | IC50 [1]: 250 nM | Activity [5]: Toxic | Activity [7]: Toxic | Ki [2]: 130 nM | Activity [8]: inactive | Activity [9]: Non-toxic

O=C(CC12CC3CC(CC(Br)(C3)C1)C2)NO
IC50 [1]: 1400 nM

O=C(CC12CC3CC(C1)CC(c1ccc([N+](=O)[O-])cc1[N+](=O)[O-])(C3)C2)NO
IC50 [1]: 400 nM

O=C(CC12CC3CC(CC(O)(C3)C1)C2)NO
IC50 [1]: 23000 nM

O=C(CC12CC3CC(CC(C3)C1)C2)NO
IC50 [1]: 1000 nM | Ki [2]: 460 nM

O=C(CC12CC3CC(CC(CO)(C3)C1)C2)NO
IC50 [1]: 3400 nM

Cc1ccc(C23CC4CC(CC(CC(=O)NO)(C4)C2)C3)cc1
IC50 [1]: 250 nM

O=C(CC12CC3CC(C1)CC(c1ccc(Cl)cc1)(C3)C2)NO
IC50 [1]: 30 nM | Ki [2]: 27 nM

CC(=O)OC12CC3CC(CC(CC(=O)NO)(C3)C1)C2
IC50 [1]: 24000 nM

NCCCCCCCNC(=O)c1cc(CCC(=O)NO)c(CCC(O)(c2ccccc2)c2ccccc2)n1Cc1ccccc1
Ki [2]: 760 nM
